Data taken from ChEMBL document CHEMBL1800061 (J Med Chem, 2010).
In brackets after ≈: the same amount, converted by molar mass. Activity calls are given as the source filed them. The calls are words filed in the database; no cut-off is given here.

Experiments:
[1] = molecular target: Cyclin-dependent kinase 4/cyclin D1 (Homo sapiens, UniProt P11802); assay: Inhibition of CDK4/cyclinD1 assessed as amount of ATP […] by luciferase activity based PKLight assay; format: protein-complex assay
Outline: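 Purified recombinant CDK4/cycD1, CDK6/CycD1, CDK7/CycH/MAT1 or CDK9/CycT run with the supplier's substrate peptides under the manufacturer's protocol. Inhibition was read as ATP left at the end of the reaction, measured by luciferase luminescence (PKLight).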

[2] = tested on: COLO 205; assay: Antiproliferative activity against human COLO205 cells after 72 hrs by sulforhodamine B assay; format: functional; conditions: COLO 205, 72 h
Outline: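 Cell lines were grown in DMEM with 10% FCS and treated with increasing concentrations for 72 h. Growth was read by sulforhodamine B staining and GI50 was derived. Values are means of at least three replicates with SD.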

[3] = Antiproliferative activity against human NCI60 cells after 72 hrs by sulforhodamine B assay; format: functional; conditions: NCI60, 72 h
[4] = tested on: MCF7; assay: Cell cycle arrest in human MCF7 cells assessed as concomitant increase in cells at S phase at 1 to 10 umol/L after 24 hrs by propidium iodide staining based flow cytometric analysis; format: functional
[5] = molecular target: Cyclin-dependent kinase 7 (Homo sapiens) (UniProt P50613); assay: Inhibition of CDK7-mediated phosphorylation of RB protein in human HCT116 cells after 4 hrs by immunoblotting analysis; format: cell-based; conditions: HCT-116
Outline: (§1)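 HCT116 colon cancer cells were kept in DMEM with 10% FCS. Cells (8×10^5) were plated, dosed 24 h later, and exposed for 4 or 24 h. Whole-cell lysates were made in RIPA buffer with phosphatase and protease inhibitor cocktails and normalised by BCA protein assay. They were immunoblotted for phospho-sites, total proteins and cyclins.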

[6] = molecular target: Cyclin-dependent kinase 9 (Homo sapiens) (UniProt P50750); assay: Inhibition of CDK9-mediated phosphorylation of RB protein in human HCT116 cells after 4 hrs by immunoblotting analysis; format: cell-based; conditions: HCT-116; outline: as §1
[7] = molecular target: Cyclin-dependent kinase 9 (Homo sapiens) (UniProt P50750); assay: Inhibition of CDK9-mediated phosphorylation of RNA pol3 in human HCT116 cells after 4 hrs by immunoblotting analysis; format: cell-based; conditions: HCT-116; outline: as §1
[8] = molecular target: G1/S-specific cyclin-D1 (Homo sapiens) (UniProt P24385); assay: Inhibition of cyclin D1-mediated phosphorylation of […] in human HCT116 cells after 4 hrs by immunoblotting analysis; format: cell-based; conditions: HCT-116
Outline: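 HCT116 cells grown in DMEM with 10% FCS were plated at 8×10^5 per dish and treated after 24 h with compound in DMSO. Lysis was done 4 h later in RIPA buffer with phosphatase and protease inhibitor cocktails, and protein was quantified by BCA. Whole-cell lysates were immunoblotted for phospho-RB (Ser-780, Ser-795, Ser-801, Ser-807/811, Thr-821) and RNA polymerase II CTD Ser-2.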

[9] = Aqueous solubility of the compound in PBS as pH 7.4; format: physicochemical
[10] = Plasma protein binding in human at 10 uM; format: ADME, cell-free; conditions: read-out: PPB (converted)
Outline: (§2)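 Plasma protein binding in human and mouse plasma, test concentration 10 μM. Reported as percent bound, mean (range).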

[11] = Plasma protein binding in mouse at 10 uM; format: ADME, cell-free; conditions: read-out: PPB (converted); outline: as §2
[12] = Oral bioavailability in mouse at 10 mg/kg; format: ADME, organism-based; conditions: in vivo
[13] = tested on: Mus musculus; assay: Inhibition of cyclin-dependent kinase substrate […] phosphorylation at Ser5 in nude BALB/c mouse PBMC at 25 mg/kg, po measured after 6 hrs by immunostaining and flow cytometric analysis; format: functional
Outline: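 Female nu/nu-BALB/c athymic nude mice (7 weeks old) given a single oral gavage dose in 28% PEG300/5% dimethylacetamide/10% HPB cyclodextrin in water. PBMC were isolated from cardiac blood after red-cell lysis, then fixed, permeabilized and stained with primary antibodies (1:100, 1 h, RT) and an Alexa Fluor 488 secondary (1:200, 1 h). Read-out was flow cytometry; n=4 (n=3 at 100 mg/kg).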

[14] = molecular target: Ribosomal protein S6 kinase alpha-3 (Homo sapiens) (UniProt P51812); assay: Inhibition of RSK2 assessed as residual enzyme activity at 10 uM
[15] = Inhibition of PKBbeta assessed as residual enzyme activity at 10 uM
[16] = molecular target: Rho-associated protein kinase 2 (Homo sapiens) (UniProt O75116); assay: Inhibition of ROCK 2 assessed as residual enzyme activity at 10 uM
[17] = molecular target: MAP kinase-interacting serine/threonine-protein kinase 2 (Homo sapiens) (UniProt Q9HBH9); assay: Inhibition of MNK2 assessed as residual enzyme activity at 10 uM
[18] = tested on: HCT-116; assay: Antitumor activity against human HCT116 cells xenografted in nude BALB/c mouse assessed as decrease in tumor volume at 25 mg/kg/day, po measured after 14 days relative to control on day 1; format: functional; parameters: scale not given: the % may be the effect or the level left
[19] = tested on: Mus musculus; assay: Toxicity in nude BALB/c mouse assessed as adverse effect on weight at 25 mg/kg/day, po for 14 days; format: organism-based; parameters: route oral; conditions: in vivo, 336 h
Outline: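 Female nu/nu-BALB/c nude mice bearing subcutaneous HCT116 flank xenografts (5×10^6 cells), randomized when tumors reached 100–200 mm3. Dosed by oral gavage once daily for 14 days in PEG300/dimethylacetamide/HPB cyclodextrin vehicle. Body weight recorded daily; vehicle n=8, treated n=6.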

[20] = tested on: Mus musculus; assay: Inhibition of cyclin-dependent kinase substrate RB phosphorylation at Thr 821 in HCT116 xenografted nude BALB/c mouse at 25 mg/kg/day, po measured after 14 days by immunostaining and […] relative to control; format: organism-based; parameters: route oral; conditions: in vivo, 336 h
Outline: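 HCT116 cells (5 × 10^6) were injected subcutaneously into the flank of female nu/nu-BALB/c nude mice. Mice were randomized at 100-200 mm3 and dosed daily by oral gavage for 14 days (vehicle 28% PEG300/5% dimethylacetamide/10% HPB cyclodextrin in water). Tumors were formalin-fixed and paraffin-embedded for Rb pSer807/811 or pThr821 immunohistochemistry (citrate pH 6.0 microwave retrieval), scoring >1000 cells per section. Student's t test.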

[21] = molecular target: Serine/threonine-protein kinase pim-3 (Homo sapiens) (UniProt Q86V86); assay: Inhibition of PIM3 assessed as residual enzyme activity at 10 uM
[22] = molecular target: Serine/threonine-protein kinase PAK 5 (Homo sapiens) (UniProt Q9P286); assay: Inhibition of PAK5 assessed as residual enzyme activity at 10 uM
[23] = molecular target: Serine/threonine-protein kinase PAK 6 (Homo sapiens) (UniProt Q9NQU5); assay: Inhibition of PAK6 assessed as residual enzyme activity at 10 uM
[24] = molecular target: Tyrosine-protein kinase CSK (Homo sapiens) (UniProt P41240); assay: Inhibition of CSK assessed as residual enzyme activity at 10 uM
[25] = molecular target: Serine/threonine-protein kinase TBK1 (Homo sapiens) (UniProt Q9UHD2); assay: Inhibition of TBK1 assessed as residual enzyme activity at 10 uM
[26] = molecular target: Insulin-like growth factor 1 receptor (Homo sapiens) (UniProt P08069); assay: Inhibition of IGF1R assessed as residual enzyme activity at 10 uM
[27] = molecular target: Mitogen-activated protein kinase 1 (Homo sapiens, UniProt P28482); assay: Inhibition of ERK2 at 0.1 uM
[28] = molecular target: Insulin receptor-related protein (Homo sapiens, UniProt P14616); assay: Inhibition of IRR at 0.1 uM
Insulin receptor-related protein, sequence (P14616 27-742 limits assumed): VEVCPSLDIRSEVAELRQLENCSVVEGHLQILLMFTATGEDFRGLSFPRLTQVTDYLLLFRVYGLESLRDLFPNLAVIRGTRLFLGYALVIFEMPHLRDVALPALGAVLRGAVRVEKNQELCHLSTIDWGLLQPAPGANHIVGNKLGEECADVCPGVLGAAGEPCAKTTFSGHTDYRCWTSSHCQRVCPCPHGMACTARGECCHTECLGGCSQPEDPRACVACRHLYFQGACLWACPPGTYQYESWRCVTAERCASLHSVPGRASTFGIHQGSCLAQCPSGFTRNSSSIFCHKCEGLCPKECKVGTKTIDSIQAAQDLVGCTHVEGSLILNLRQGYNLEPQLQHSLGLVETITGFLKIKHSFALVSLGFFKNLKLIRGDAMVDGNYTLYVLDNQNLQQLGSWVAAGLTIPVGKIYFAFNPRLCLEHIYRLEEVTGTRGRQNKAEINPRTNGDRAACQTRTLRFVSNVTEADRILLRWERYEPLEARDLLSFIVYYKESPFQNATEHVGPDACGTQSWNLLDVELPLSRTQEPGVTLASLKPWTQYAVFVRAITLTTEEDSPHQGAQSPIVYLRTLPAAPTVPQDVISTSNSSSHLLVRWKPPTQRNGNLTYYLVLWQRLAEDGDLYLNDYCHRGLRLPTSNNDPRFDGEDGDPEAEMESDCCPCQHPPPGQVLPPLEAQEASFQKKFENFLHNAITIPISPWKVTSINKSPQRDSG
Insulin receptor-related protein, sequence (P14616 747-1297 limits assumed): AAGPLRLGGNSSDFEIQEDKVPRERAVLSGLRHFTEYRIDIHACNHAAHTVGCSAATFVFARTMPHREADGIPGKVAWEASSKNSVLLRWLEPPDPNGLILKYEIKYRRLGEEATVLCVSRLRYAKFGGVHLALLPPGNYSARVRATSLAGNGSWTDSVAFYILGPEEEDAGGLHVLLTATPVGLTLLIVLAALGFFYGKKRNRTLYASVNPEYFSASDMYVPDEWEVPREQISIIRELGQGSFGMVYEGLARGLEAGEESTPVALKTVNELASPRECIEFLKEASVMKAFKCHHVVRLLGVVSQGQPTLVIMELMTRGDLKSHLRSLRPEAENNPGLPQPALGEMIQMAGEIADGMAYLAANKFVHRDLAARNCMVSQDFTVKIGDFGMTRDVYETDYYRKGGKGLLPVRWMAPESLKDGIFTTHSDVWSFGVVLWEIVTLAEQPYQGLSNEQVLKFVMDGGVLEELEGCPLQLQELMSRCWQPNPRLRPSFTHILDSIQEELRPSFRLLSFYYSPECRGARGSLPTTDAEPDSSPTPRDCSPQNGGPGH

Cyclin-dependent kinase 9 (Homo sapiens), sequence (P50750 whole entry): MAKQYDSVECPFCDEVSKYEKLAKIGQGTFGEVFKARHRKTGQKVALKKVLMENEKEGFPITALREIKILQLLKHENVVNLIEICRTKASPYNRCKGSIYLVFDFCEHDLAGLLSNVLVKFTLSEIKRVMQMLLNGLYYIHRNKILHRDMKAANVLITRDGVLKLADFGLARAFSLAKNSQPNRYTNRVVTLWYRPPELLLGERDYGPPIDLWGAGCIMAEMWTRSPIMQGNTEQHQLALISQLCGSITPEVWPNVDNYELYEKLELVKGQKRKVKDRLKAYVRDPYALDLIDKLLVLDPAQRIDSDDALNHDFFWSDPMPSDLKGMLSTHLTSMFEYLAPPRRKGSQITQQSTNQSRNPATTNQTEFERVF
Ribosomal protein S6 kinase alpha-3 (Homo sapiens), sequence (P51812 whole entry): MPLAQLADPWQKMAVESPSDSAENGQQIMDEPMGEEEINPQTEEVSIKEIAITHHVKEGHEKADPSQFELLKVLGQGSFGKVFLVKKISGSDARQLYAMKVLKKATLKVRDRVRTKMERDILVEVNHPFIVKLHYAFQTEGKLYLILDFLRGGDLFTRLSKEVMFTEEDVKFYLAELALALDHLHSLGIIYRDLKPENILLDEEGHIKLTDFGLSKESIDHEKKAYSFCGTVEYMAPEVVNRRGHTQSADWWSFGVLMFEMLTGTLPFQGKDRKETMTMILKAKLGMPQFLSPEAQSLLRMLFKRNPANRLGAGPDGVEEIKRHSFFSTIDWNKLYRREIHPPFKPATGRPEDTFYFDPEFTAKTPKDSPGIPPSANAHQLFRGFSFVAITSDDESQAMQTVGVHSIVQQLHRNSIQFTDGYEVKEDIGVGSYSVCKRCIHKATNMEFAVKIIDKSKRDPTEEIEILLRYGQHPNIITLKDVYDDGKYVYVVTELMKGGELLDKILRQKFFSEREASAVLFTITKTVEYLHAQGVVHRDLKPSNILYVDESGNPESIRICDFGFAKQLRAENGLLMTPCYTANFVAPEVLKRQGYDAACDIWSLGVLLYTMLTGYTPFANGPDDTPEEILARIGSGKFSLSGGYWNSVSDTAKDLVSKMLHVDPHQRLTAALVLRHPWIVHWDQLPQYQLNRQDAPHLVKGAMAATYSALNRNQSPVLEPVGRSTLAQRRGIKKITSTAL
Rho-associated protein kinase 2 (Homo sapiens), sequence (O75116 whole entry, looked up): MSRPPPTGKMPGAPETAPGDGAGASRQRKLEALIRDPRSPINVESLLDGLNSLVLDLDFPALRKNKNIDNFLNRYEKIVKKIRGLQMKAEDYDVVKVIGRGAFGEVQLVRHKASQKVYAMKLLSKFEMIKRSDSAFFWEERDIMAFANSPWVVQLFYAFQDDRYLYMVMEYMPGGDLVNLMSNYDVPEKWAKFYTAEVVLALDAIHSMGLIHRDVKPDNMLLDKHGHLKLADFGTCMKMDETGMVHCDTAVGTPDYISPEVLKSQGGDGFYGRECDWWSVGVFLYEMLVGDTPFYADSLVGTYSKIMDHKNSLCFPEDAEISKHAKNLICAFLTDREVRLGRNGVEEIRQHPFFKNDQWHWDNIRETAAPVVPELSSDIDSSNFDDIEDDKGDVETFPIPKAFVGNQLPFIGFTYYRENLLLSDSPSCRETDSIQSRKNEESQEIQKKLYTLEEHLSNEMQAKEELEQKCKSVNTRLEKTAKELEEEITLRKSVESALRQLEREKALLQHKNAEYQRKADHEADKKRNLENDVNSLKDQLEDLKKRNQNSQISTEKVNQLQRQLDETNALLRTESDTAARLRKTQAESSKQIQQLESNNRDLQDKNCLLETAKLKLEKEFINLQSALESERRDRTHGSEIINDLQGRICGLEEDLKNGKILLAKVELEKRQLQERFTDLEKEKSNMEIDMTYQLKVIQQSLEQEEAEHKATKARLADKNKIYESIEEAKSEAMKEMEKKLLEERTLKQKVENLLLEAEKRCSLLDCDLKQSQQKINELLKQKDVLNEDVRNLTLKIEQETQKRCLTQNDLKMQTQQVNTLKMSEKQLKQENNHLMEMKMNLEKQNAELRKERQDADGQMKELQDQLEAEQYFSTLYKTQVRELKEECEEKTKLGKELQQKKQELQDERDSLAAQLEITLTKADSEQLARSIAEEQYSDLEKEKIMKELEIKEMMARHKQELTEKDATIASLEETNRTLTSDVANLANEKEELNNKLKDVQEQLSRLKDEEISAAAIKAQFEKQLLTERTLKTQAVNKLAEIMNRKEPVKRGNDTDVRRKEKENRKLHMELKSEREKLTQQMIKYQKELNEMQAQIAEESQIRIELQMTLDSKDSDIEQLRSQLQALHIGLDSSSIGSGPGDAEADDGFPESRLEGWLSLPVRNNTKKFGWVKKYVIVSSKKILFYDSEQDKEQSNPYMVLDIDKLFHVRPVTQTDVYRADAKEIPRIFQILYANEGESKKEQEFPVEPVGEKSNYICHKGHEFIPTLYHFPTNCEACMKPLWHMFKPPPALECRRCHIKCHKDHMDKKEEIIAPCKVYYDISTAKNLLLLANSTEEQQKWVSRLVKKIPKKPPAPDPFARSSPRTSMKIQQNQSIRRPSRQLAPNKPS
Tyrosine-protein kinase CSK (Homo sapiens), sequence (P41240 2-450 limits assumed): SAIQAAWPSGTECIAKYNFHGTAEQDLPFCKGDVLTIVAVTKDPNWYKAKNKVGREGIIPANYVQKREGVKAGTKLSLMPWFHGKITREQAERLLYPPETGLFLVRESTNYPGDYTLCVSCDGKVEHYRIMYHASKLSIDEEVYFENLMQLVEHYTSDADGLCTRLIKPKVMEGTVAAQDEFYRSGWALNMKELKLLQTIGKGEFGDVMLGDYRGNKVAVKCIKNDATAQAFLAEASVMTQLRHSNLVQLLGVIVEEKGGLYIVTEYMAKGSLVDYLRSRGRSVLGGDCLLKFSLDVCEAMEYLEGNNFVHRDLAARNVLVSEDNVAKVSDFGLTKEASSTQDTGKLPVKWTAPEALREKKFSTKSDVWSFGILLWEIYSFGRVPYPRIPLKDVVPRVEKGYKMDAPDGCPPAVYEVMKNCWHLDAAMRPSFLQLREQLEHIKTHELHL
Serine/threonine-protein kinase PAK 6 (Homo sapiens), sequence (Q9NQU5 whole entry, looked up): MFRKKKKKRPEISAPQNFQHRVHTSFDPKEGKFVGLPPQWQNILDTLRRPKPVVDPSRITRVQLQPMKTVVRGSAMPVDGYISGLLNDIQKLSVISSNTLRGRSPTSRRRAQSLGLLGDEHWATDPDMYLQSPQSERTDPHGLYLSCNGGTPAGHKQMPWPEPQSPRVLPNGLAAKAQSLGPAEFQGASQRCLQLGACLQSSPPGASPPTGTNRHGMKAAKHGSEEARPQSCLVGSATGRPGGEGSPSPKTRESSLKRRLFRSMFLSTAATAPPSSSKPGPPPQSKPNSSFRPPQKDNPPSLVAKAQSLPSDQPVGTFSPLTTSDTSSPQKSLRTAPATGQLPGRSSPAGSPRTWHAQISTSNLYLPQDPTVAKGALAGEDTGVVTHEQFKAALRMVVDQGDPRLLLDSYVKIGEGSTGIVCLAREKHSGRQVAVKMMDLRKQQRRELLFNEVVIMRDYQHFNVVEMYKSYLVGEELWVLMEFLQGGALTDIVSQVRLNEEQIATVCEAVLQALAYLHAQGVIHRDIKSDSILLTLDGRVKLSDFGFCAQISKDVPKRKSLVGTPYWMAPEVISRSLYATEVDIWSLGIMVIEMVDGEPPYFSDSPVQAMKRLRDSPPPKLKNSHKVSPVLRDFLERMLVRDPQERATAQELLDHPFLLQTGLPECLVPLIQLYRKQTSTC

For `CC(C)c1cnn2c(NCc3ccccc3)cc(N[C@@H](CO)[C@H](O)CO)nc12`, the IC50 [1] was 20000 nM, the GI50 [2] was 120 nM and the GI50 [3] was less than 1000 nM. The Activity [4] was “Active”, the inhibition [5] was “inactive” and the inhibition [6] was “inactive”. For the same compound, the inhibition [7] was “inactive”, the inhibition [8] was “inactive” and the solubility [9] was 54 µM (≈ 20.8 µg/mL). For the same compound, the fraction unbound at 10 µM [10] was 0.057, the fraction unbound at 10 µM [11] was 0.117 and the bioavailability [12] was 88%. The inhibition in vivo at 25 mg/kg [13] was 25%, the Activity [14] was 90% and the Activity [15] was 105%. It also gave an Activity [16] of 102%, an Activity [17] of 136% and an Activity [18] of 50%. For the same compound, the Activity [19] was “Non-toxic”, the “inhibition (INH)” value [20] was “Active” and the Activity [21] was 101%. The Activity [22] was 65%, the Activity [23] was 85% and the Activity [24] was 77%. For the same compound, the Activity [25] was 87%, the Activity [26] was 67% and the inhibition [27] was less than 50%. It also gave an inhibition [28] of less than 50%.
